In paper PMC2134812 (The Journal of Cell Biology, 1997):
Entries after “also recorded” stand apart in the source; their conditions may differ.

B1: NGF: mature 118aa NGF peptide (protein)
chain: SSTHPVFHMGEFSVCDSVSVWVGDKTTATDIKGKEVTVLAEVNINNSVFRQYFFETKCRASNPVESGCRGIDSKHWNSYCTTTHTFVKALTTDEKQAAWRFIRIDTACVCVLSRKATRRG

How the values were obtained:
B5 and SH-SY5Y cells = assay: Competition of 125I-LIP2 binding; set-up: species or system human; settings: 2 μM competitor, preincubated 1 h at 4°C, 10 nM 125I-LIP2
[1] = target: specific receptors (binding sites) for LIP2 on B5 human prostatic adenocarcinoma cells (human (endogenous in B5)); assay: radioligand binding
PC12 cells [2] = assay: F-actin redistribution in PC12 cells; assay type: cell-based, rat
In short: (§1)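 B5 cells and PC12 cells were seeded in RPMI-1640 with 1% horse serum, with PC12 cells on poly-D-lysine. After 18 h, cells were exposed for 2 min at 37°C to test peptide (10−7, 10−8 or 10−9 M) or 100 ng/ml NGF. For PC12, a control peptide was used at 10−6 and 10−7 M. Cells were PBS-washed, fixed in 3% paraformaldehyde for 20 min and permeabilised in 0.1% Triton X-100 for 2 min. F-actin was stained with phallacidin–BODIPY or phalloidin–rhodamine and examined by fluorescence microscopy.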

Trk protein [3] = settings: ref Kaplan et al., 1991; cited from earlier work
Trk protein [4] = assay: Trk tyrosine phosphorylation in B5 cells; assay type: cell-based, human; settings: 200 ng/ml NGF, 5 min
In short: (§2)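 Confluent B5 cells or TrkA-overexpressing PC12 cells (10–15-fold TrkA) were stimulated for 5 min with test peptide at 10−9 or 10−7 M, or with NGF at 200 ng/ml. Lysates were immunoprecipitated with a pan-Trk antibody against the TrkA C-terminus and run on 7.5% SDS-PAGE. Blots were probed overnight at 4°C with HRP-anti-phosphotyrosine (1:2,500) and detected by ECL. They were then stripped and reprobed with pan-Trk antibody as a loading control.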

B5 cells = assay: F-actin redistribution in B5 cells; assay type: cell-based, human; settings: 2 min at 37°C; LIP1, LIP2 or 100 ng/ml NGF
In short: as §1

chick embryo DRG ganglia = assay: Neurite outgrowth in dorsal root ganglia; assay type: cell-based; settings: 10 ng of mouse NGF; data not shown
In short: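 Dorsal root ganglia were dissected from 9-day-old chick embryos. They were cultured with test peptides at 10−7, 10−8 and 10−9 M, or with 10 ng mouse NGF. Neurite outgrowth was scored.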

PC12 cells [5] = assay: Neurite outgrowth in PC12 cultures; assay type: cell-based, rat; settings: NGF-treated; data not shown
Trk protein [6] = assay: Trk tyrosine phosphorylation in PC12 cells overexpressing TrkA; assay type: cell-based; settings: 200 ng/ml NGF, 5 min
In short: as §2

Row | Molecule | Inhibition of 125I-LIP2 binding (in words) (B5 and SH-SY5Y cells) | also measured
1 | cytochrome c | No significant inhibitory effect | 
2 | neurotensin | No significant inhibitory effect | 
3 | leupeptin | No significant inhibitory effect | 
4 | vasopressin | No significant inhibitory effect | 
5 | LIP2 (38aa synthetic peptide, sequence -40 to -3 of the rat NGF precursor), unlabelled |  | Kd [1]: 0.2 to 0.4 µM
6 | aprotinin | No significant inhibitory effect | 
7 | pepstatin A | No significant inhibitory effect | 
8 | somatostatin | No significant inhibitory effect | 
9 | methionine enkephalin | No significant inhibitory effect | 
10 | [Tyr^8] bradykinin (RPPGFSPYR; Bradykinin; UniProt P01042 381-389, looked up, variant F8Y) |  | F-actin redistribution, control peptide (PC12 cells [2]; 10^−6 and 10^−7 M): had no effect
11 | 125I-LIP2 (iodinated 38aa synthetic peptide, sequence -40 to -3 of the rat NGF precursor) |  | Kd, high affinity binding site [1]: 0.0028 µM; Kd, low affinity binding site [1]: 0.048 µM
12 | substance P | No significant inhibitory effect | 
13 | bombesin | No significant inhibitory effect | 
14 | vasoactive intestinal peptide [vasoactive intestinal peptide (VIP)] | No significant inhibitory effect | 
15 | ubiquitin | No significant inhibitory effect | 
16 | α2-macroglobulin | No significant inhibitory effect | 
17 | epidermal growth factor | No significant inhibitory effect | 
18 | α-melanocyte stimulating hormone | No significant inhibitory effect | 
19 | B1 | did not show any significant inhibition | Time to trk tyrosine phosphorylation by NGF (Trk protein [3]): ≤ 1 min; Trk tyrosine phosphorylation, NGF (Trk protein [4]): phosphorylation of Trk; F-actin redistribution (B5 cells): neither NGF nor the peptides induced F-actin rearrangement in B5 cells; also recorded: had no effect on B5 cells; Neurite outgrowth, NGF (chick embryo DRG ganglia): dense neurite outgrowth; Neurite outgrowth, NGF (PC12 cells [5]): dense neurite outgrowth; F-actin redistribution, NGF (PC12 cells [2]; 2 min at 37°C, 100 ng/ml NGF): more abundant ruffling; Trk tyrosine phosphorylation, NGF (Trk protein [6]): phosphorylation of Trk
